# Rows were chosen to be rich in hits. Some 1.9% of all compounds tested hit in one or more screens of this group.
# F508del corr: correctors of CFTR F508del function in bronchial epithelial cells; CFBE cells, YFP halide quenching; stimulated with forskolin plus potentiator P3; % fluorescence drop versus neutral controls; actives 0.36% (n = 350,000); AID 720511; activity (quench increase), % at 7.58 µM;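 active means mean added fluorescence quench of at least 8% versus neutral control, with both replicates also reaching 8%; inconclusive means only one of the mean or replicate conditions met; inactive means mean below 8% and not both replicates reaching 8%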;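 further: cells transiently co-express mutant CFTR-F508del with the halide-sensitive YFP; corrector assay measuring rescue of mutant channel to the surface after 24 h compound exposure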
# DENV2 CPE: inhibitors of DENV2 cytopathic effect; AID 651640; actives 1.7% (n = 350,000); DENV2-infected cells, cytopathic effect rescue, plate reader; CPE inhibition, % at 9.99 µM; in the data active means CPE inhibition above about 20%, passing the limit was not always enough; inconclusive means no clear call, values can overlap the other calls; tested in BHK-21 cells;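 further: 0% = median of neutral control wells and 100% = median of positive control wells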
# Cneo AK release: Cryptococcus neoformans lysis via adenylate kinase release | C. neoformans lysis, adenylate kinase release luminescence, 4 h; normalised: neutral wells 0, clomiphene wells 100 | lysis activity, % at 15 µM | actives 0.2% (n = 360,000);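 active means mean lysis activity across replicates of at least 80%, whatever share of replicates individually reach that level; inactive means mean lysis activity below 80%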
#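 Material – Cryptococcus neoformans yeast cells · Quantity – 5 × 10^6 yeast cells/mL · Buffer or medium – YPD medium · Compound – single dose · Timing – 4 h static compound exposure, 37 °C, read 1 h post-reagent · Signal – adenylate kinase release luminescence · Read-out basis – lysis from increased AK signal · Benchmarks – Clomiphene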
# Xi reactivation: activators of X-chromosome reactivation in mouse fibroblasts; XiGFP mouse fibroblasts, % GFP-positive cells imaging, 3 d; cells co-treated with 5-aza-dC sensitizer; scaled so ellipticine positive control = 100%; activation, % at 7.58 µM; actives 0.055% (n = 360,000);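 active means mean normalized replicate activation at least 10% and every replicate at or above 10%; inconclusive means only one of the two criteria met; inactive means mean below 10% and not all replicates reach 10%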;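 further: 0% = median of on-plate neutral control wells and 100% = ellipticine 6 µM median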
#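 Material: XiGFP fibroblasts, SV40-immortalized. Buffer or medium: DMEM plus 5-aza-dC sensitizer. Compound: single concentration per compound, delivered by pin transfer. Times: 3 days compound exposure. Controls: ellipticine 6 µM.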
# FN deposition inh: fibronectin deposition inhibition; actives 0.086% (n = 350,000); AH1F fibroblasts, Alexa488-fibronectin deposition fluorescence, overnight; inhibition, % at 12.6 µM;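 active means mean inhibition across replicates of 30% or more, regardless of how many single replicates reach that level; inconclusive means mean under 30% yet at least half of replicates reach 30%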;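 further: positive control wells lacked labelled fibronectin entirely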
#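 Material: AH1F fibroblasts assembling fluorescent fibronectin matrix; amount: 10000 AH1F cells/well; medium: DMEM, 2% serum; reagent: Alexa488-fibronectin, 24 nM final in well; dosing: single compound dose, delivered by pin transfer; incubation: 1 h adhesion, overnight exposure; detection: fluorescence after three HBSS washes, excitation 485 nm, emission 525 nm; measure: fibronectin deposition inhibition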
# PGC1a acetyl inh: PGC1a acetylation modulation, inhibitor mode. U2OS PGC1a acetylation, AlphaScreen anti-acetyl-lysine; with virally co-expressed GCN5 acetyltransferase. inhibition, % at 15.6 µM. actives 0.17% (n = 350,000);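 active means every replicate shows inhibition of at least 40%; inconclusive means mean inhibition at least 40% but some replicate below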;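 further: 0% = neutral control wells and 100% = positive control wells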
# * marks the source's active call; other numbers are inactive results; ? = inconclusive; / = no result shown; + = active, no number; ! = not confirmed by another sample.
SMILES,F508del corr,DENV2 CPE,Cneo AK release,Xi reactivation,FN deposition inh,PGC1a acetyl inh
CO[C@@H]1CN(C)C(=O)c2cc(NS(=O)(=O)c3cccc(C)c3)ccc2OC[C@H](C)NC[C@H]1C,0.1,-1.4,0.0,0.1,2.5,0.2
Cc1noc(C)c1S(=O)(=O)N(C)C[C@H]1Oc2ccc(NC(=O)CCCN(C)C)cc2C(=O)N([C@H](C)CO)C[C@@H]1C,/,/,/,-0.1,/,/
CC(=O)n1cc([C@@H]2C=C(C(=O)NCc3ccccc3)O[C@H](OCc3ccc(CO)cc3)C2)c2ccccc21,2.1,44.6*!,1.1,0.1,-8.1,-14.0
Nc1ccc(S(N)(=O)=O)cc1N,1.7,2.6,-2.3,-0.1,-7.7,12.5
O=C(NC1CCCC1)N1CCCCN2[C@H](CO)[C@H](c3ccc(-c4cncnc4)cc3)[C@@H]2C1,-0.2,-1.7,103.2*,0.2,/,0.2
C[C@@H](NC(=O)C[C@H]1CC[C@H]2[C@@H](COC[C@H](O)CN2C(=O)Nc2ccccc2)O1)c1ccccc1,-3.3,49.7*,-0.7,-0.1,-7.0,2.7
COc1ccc(/C=N\NC(=O)c2ccccc2)cc1COc1ccc(F)cc1,-1.2,2.4,-1.5,0.3,/,/
C[C@@H]1CN([C@@H](C)CO)C(=O)c2cc(NC(=O)Nc3ccc4c(c3)OCO4)ccc2O[C@@H](C)CCCCO[C@H]1CN(C)Cc1ccc(C(=O)O)cc1,-1.3,1.5,0.1,-1.0,/,-3.6
Cn1cc(C(CO)Cc2ccccc2)c2ccccc21 (configuration not stated),0.2,25.4*,0.0,-0.3,2.2,-8.8
O=C1O[C@@H](Cc2ccccc2)[C@H]2[C@@H]3C=CCCC=C3CN2C12CCCC2,-2.7,32.9*,-6.2,/,/,-3.2
C[C@H](CO)N1C[C@H](C)[C@H](CN(C)S(=O)(=O)c2ccccc2)Oc2ncc(/C=C/c3ccccc3)cc2C1=O,1.0,?,6.2,-1.2,-0.3,4.6
CC(=O)Nc1cccc(OCCCNC(=O)c2ccc(C(C)(C)C)cc2)c1,-1.6,31.4*,-3.4,-0.1,0.6,-7.2
Cc1ccccc1-c1cc(C(=O)O)nn1CC1CC(c2cccc([N+](=O)[O-])c2)=NO1 (configuration not stated),0.5,126.1*,3.0,0.0,-31.9,/
Nc1nc(F)nc2c1ncn2[C@@H]1O[C@H](CO)[C@@H](O)[C@H]1O,/,-24.2,2.5,1.1,27.7,82.6*
CC1C2CCC(C2)C1OC(=O)c1ccccc1C(=O)O (configuration not stated),9.4*,-7.7,/,0.3,6.7,/
Cc1n[nH]c(=O)c2c(NC(=O)CSc3nnc(C4CC4)n3C)oc(C)c12,1.5,39.1*,/,0.0,4.0,/
O=C(O)C[C@@H]1CC[C@@H](NC(=O)Nc2ccccc2)[C@H](CO)O1,-4.0,1.0,27.4,0.0,-4.1,-1.7
Nc1ccn([C@@H]2O[C@H](C(=O)NCC(F)(F)F)[C@@H](O)[C@H]2O)c(=O)n1,10.1*,?,1.4,0.0,-9.7,6.3
COc1ccc([Si](C)(C)[C@@H]2[C@@H](CCO)O[C@]3(C(=O)N(Cc4ccc(NC(C)=O)cc4)c4ccccc43)[C@H]2C)cc1,-4.9,20.1*,54.5,/,/,8.9
CC(C)C[C@H]1CNC(=O)C(=O)N1C[C@@H]1CCCN1C[C@H](CC(C)C)N1C[C@H](Cc2ccc(O)cc2)N(CCc2ccccc2)C(=O)C1=O,0.8,-4.7,/,-0.2,+,/
COc1ccc(-c2csc(C(O)c3cccc(OC)c3)n2)cc1 (configuration not stated),-1.0,52.0*,-2.5,0.1,6.2,2.8
O=C(NCc1ccccc1)C1=C[C@H](c2csc3ccccc23)C[C@H](OCCCCO)O1,-0.3,2.0,-8.3,0.2,-6.7,-19.7
CCSc1nc(-c2ccc(OC)cc2)cc(-c2ccccc2)c1C#N,-0.1,9.3,0.1,/,/,24.3
CO[C@H]1CN(C)C(=O)c2cc(NS(C)(=O)=O)ccc2OC[C@@H](C)N(Cc2cccnc2)C[C@@H]1C,0.4,/,/,0.1,-2.0,10.9
CCNC(=O)[C@@H]1[C@@H](CO)[C@@H]2Cn3c(ccc(-c4cccc(F)c4)c3=O)[C@H]1N2C(C)=O,/,2.5,-3.7,0.0,/,/
SMILES,F508del corr,DENV2 CPE,Cneo AK release,Xi reactivation,FN deposition inh,PGC1a acetyl inh
O=C(c1cccc(Oc2ccc([N+](=O)[O-])cc2)c1)N1CCOCC1,-2.9,96.8*,1.8,0.3,2.8,7.4
CCCNC(=O)N1CC2(C1)[C@H](c1ccccc1)[C@@H](CO)N2Cc1ccc(F)cc1,-2.7,-5.8,/,0.3,/,-7.4
CC(C)c1ccc(/C=N/Nc2cc(N3CCOCC3)nc(N3CCOCC3)n2)cc1,/,/,11.1,0.0,6.9,-13.1
CCCNC(=O)N1[C@H](CO)[C@@H](c2ccc(C3=CCCC3)cc2)[C@H]1CNC(C)=O,2.9,?,0.3,0.0,8.3,-4.0
C[C@H](CO)N1C[C@H](C)[C@@H](CN(C)C)Oc2ccc(NS(=O)(=O)c3ccc(Cl)cc3)cc2CC1=O,0.6,5.6,-5.5,-1.1,/,2.0
O=C(Nc1cccc(Cl)c1)Nc1sccc1-c1nc2ccccc2s1,0.8,63.4*,2.5,-0.1,-8.6,6.5
CC(C)CCN(N=O)[C@@H](Cc1ccccc1)CN(N=O)[C@@H](Cc1ccccc1)CN(C)N=O,-3.1,?,-1.3,0.0,6.1,/
Cc1noc(C)c1S(=O)(=O)N(C)C[C@H]1OCCCC[C@@H](C)Oc2ccc(NS(=O)(=O)c3ccc(Cl)cc3)cc2C(=O)N([C@@H](C)CO)C[C@@H]1C,4.3,30.6*,4.5,-0.9,/,-14.2
C[C@H](CO)N1C[C@H](C)[C@@H](CN(C)C(=O)Nc2ccccc2)Oc2c(NS(=O)(=O)c3ccccc3)cccc2C1=O,-0.1,25.5*!,48.0,-1.0,-0.6,16.2
Cc1noc(C)c1S(=O)(=O)Nc1ccc2c(c1)C(=O)N([C@@H](C)CO)C[C@@H](C)[C@H](CN(C)C(=O)Nc1ccccc1)OCCCC[C@@H](C)O2,-1.1,97.5*,-9.5,0.2,-13.1,-1.1
C[C@H](CO)N1C[C@H](C)[C@H](CN(C)C(=O)Nc2ccc(F)cc2)Oc2c(NC(=O)C3CCCCC3)cccc2C1=O,1.2,15.5,4.8,-0.2,-4.1,-0.1
CN(Cc1cnc2nc(N)nc(N)c2n1)c1ccc(C(=O)NC(CCC(=O)O)C(=O)O)c2ccccc12 (configuration not stated),11.5*,6.1,/,0.0,4.4,8.2

# Screens from PubChem BioAssay.
